# Runt-SMMHC FRET: Runt domain-CBFb-SMMHC interaction inhibition. inhibition, % at 20 µM. Q01196+Q13951. AID 1434. Cerulean-Runt/Venus-CBFb-SMMHC FRET ratio 530/480, 1 h. 220,000 compounds, 0.74% hits;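 active = mean inhibition across duplicate retests at 20 µM reaching about 50%, limit read from the data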;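 also: inhibitors lower the FRET ratio by blocking Runt binding to CBFb-SMMHC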
# Target sequence (Q01196 whole entry, looked up, the tested form may be a part): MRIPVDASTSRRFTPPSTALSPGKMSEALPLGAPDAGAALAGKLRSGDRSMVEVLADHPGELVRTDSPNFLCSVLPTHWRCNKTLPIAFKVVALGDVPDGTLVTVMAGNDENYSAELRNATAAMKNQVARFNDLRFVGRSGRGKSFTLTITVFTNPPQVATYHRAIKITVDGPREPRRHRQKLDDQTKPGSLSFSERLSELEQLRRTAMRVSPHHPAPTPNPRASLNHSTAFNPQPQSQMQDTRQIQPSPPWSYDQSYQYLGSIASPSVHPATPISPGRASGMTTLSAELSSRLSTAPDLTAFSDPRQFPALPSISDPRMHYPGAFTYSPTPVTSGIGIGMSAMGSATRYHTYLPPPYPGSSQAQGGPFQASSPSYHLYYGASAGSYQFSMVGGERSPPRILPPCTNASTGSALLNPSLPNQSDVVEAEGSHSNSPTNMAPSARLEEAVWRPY
# Target sequence (Q13951 whole entry, looked up, the tested form may be a part): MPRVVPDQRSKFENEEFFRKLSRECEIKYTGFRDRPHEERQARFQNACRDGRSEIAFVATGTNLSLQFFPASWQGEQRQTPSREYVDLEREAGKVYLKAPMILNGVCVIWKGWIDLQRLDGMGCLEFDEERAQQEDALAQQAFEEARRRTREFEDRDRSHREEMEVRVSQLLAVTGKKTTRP
# Runt-CBFb FRET: inhibitors of human RUNX1 Runt domain binding to CBFb; Q01196+Q13951; Cerulean-Runt/Venus-CBFb FRET ratio 530/480, 1 h; inhibition, % at 20 µM; 220,000 compounds, 0.46% hits; AID 1496;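 active = inhibition over about 50% at 20 µM in the single-dose screen, limit read from the data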
#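 Assay system: Cerulean-Runt domain / Medium: Tris 50 mM pH 7.5, KCl, K2SO4, 0.01% BSA / Timing: protein complex preformed 1 h, compound exposure 1 h, room temperature, dark / Measured by: FRET, excitation 422 nm, emission at 530 and 480 nm / Evaluation: loss of energy transfer signal / Control set: 5 µM unlabeled CBFb as full-inhibition high control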
# Hck-Nef inh: human Hck-Nef kinase inhibition. P08631. Recombinant Hck-YEEI plus Nef, Z-Lyte FRET kinase assay. inhibition, % at 20 µM. 220,000 compounds, 0.68% hits. AID 463187;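 active = Hck-Nef kinase inhibition above about 50%, limit read from the data; inactive = inhibition below that limit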
# CaV13 FRET inh: Primary screen for inhibitors of IQ motif and Ca2+-dependent inactivation inhibitor domain binding in CACNA1D, Förster resonance energy transfer in living cells, … | HEK cells, CFP/YFP FRET ICDI-IQ, plate reader, 10 min; percent FRET-ratio fall versus neutral wells | inhibition, % at 12.3 µM | 340,000 compounds, 0.098% hits | AID 743397;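 active = mean replicate inhibition of at least 30% and at least 1% of replicates passing that level; inconclusive = only one of the two criteria is met; inactive = neither criterion is met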
# RanGTP-Imp inh: inhibitors of RanGTP-importin-beta interaction, primary screen, biochemical, FRET, CFP-Ran, YFP-importin-beta, homogeneous; AID 2216; inhibition, % (concentration not given with the values); 300,000 compounds, 1.1% hits; cell-free CFP-Ran/YFP-importin-beta FRET ratio;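 active = more than half of the replicate wells show a fall in the fluorescence ratio signal beyond about 16%, limit read from the data, passing the limit was not always enough; inconclusive = exactly half of the replicate wells pass the set limit; inactive = fewer than half of replicates pass the limit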
# Hits are given with their value; . = inactive; ? = inconclusive; / = no result given; + = active, no number. Shown are actives, neighbours in structure and some others; about 1.5% of the full set was active somewhere.
SMILES,Runt-SMMHC FRET,Runt-CBFb FRET,Hck-Nef inh,CaV13 FRET inh,RanGTP-Imp inh
COc1ccc(CCNC(=O)c2cc(S(=O)(=O)N3CCCCC3)c[nH]2)cc1OC,/,/,/,43.2,.
NC(=O)COc1ccc2cc(-c3ccccc3)c(=O)oc2c1,/,/,/,.,.
CC(C)(C)c1ccc(C(=O)Nc2cccc(C(=O)N3CCOCC3)c2)cc1,/,/,/,/,.
CNCc1cc(C)n(-c2cc(S(=O)(=O)N3CCOCC3)ccc2N2CCCC2)c1C,/,/,/,.,/
CCNc1cc(Cl)nc(SC)n1,.,.,.,.,.
Cc1ccc(OCC(=O)NC2CC(C)(C)NC(C)(C)C2)cc1C,.,.,.,.,.
CC1(C)Cc2nc3sc(C(=O)NCCO)c(N)c3cc2CO1,.,.,.,.,.
Clc1ccc2oc(-c3cccnc3NCc3ccccc3)nc2c1,.,.,90,.,.
O=C(COC(=O)c1cc(-c2ccc(Cl)s2)nc2ccccc12)NCc1ccco1,.,.,.,.,.
COc1cc(NC(=O)CN(C)CCOc2ccccc2)c(C)cc1[N+](=O)[O-],/,/,/,.,.
Oc1ccc(Br)cc1/C=N/n1c(-c2ccccc2)n[nH]c1=S,/,/,/,.,18
Cc1ccccc1-n1c(=O)cc(N2CCCCCC2)[nH]c1=O,.,/,.,.,145
COc1ccc(CCNC(=O)c2cc3c(=O)n4cccc(C)c4nc3n(Cc3ccco3)c2=N)cc1OC,/,/,/,.,53.4
CCN1CCc2nc(NC(=O)c3ccc(S(=O)(=O)N(C)C)cc3)sc2C1,.,.,.,.,.
CCOCCCNC(=S)NCCCNc1nc2ccc(C)cc2cc1C#N,89,93,.,.,/
CCc1c(C)c(C#N)c2nc3ccccc3n2c1NCc1ccco1,72,.,.,.,?
COc1ccc(CCn2c(=N)c(C(=O)NCC3CCCO3)cc3c(=O)n4ccccc4nc32)cc1OC (stereo unspecified),/,/,/,.,.
Cc1ccc2nc3nc(NCC4CCCO4)c(C(=O)NC4CCCCC4)cc3c(=O)n2c1 (stereo unspecified),/,/,134.3,/,177.1
Cn1cc(CN2CCC[C@H]2CO)c(-c2cccc(Cl)c2)n1,.,.,.,.,110
Cc1cc(=O)oc2cc(NC(=O)c3cc(F)ccc3F)ccc12,/,/,/,.,/
N#C[C@H]1[C@H](c2ccccc2)[C@](C#N)(C(=O)c2ccccc2)[C@@H]2C=Cc3ccccc3N21,.,.,.,/,47
O=c1cc(-c2ccc(O)cc2)oc2cc(O)c(C3OC(CO)C(O)C(O)C3O)c(O)c12 (stereo unspecified),87,.,.,/,.
CCN(CC)c1ccc(-c2nn3c(-c4cccnc4)nnc3s2)cc1,80,.,.,.,.
COc1ccccc1C1CN(c2ccccc2)N=C1c1cccs1 (stereo unspecified),59,.,.,.,.
COc1ccc(NC(=O)N2CCn3c2nc2ccccc23)cc1,.,.,.,.,.
SMILES,Runt-SMMHC FRET,Runt-CBFb FRET,Hck-Nef inh,CaV13 FRET inh,RanGTP-Imp inh
CSC1=NC2(CC(c3ccccc3)Oc3cc(O)ccc32)CC(C)(C)N1 (stereo unspecified),.,.,.,/,.
O=C1CC(c2ccccc2)CN1C(=O)c1cccnc1 (stereo unspecified),.,.,.,.,.
Nc1cc(C(=O)N2CCN(c3cccc(Cl)c3)CC2)ccc1N1CC2CC(C1)c1cccc(=O)n1C2 (stereo unspecified),/,/,/,.,/
Nc1ccccc1-c1nc2ccccc2s1,55.1,.,.,.,.
Cc1ccc(-n2c(SCC(=O)Nc3cc(S(=O)(=O)N4CCOCC4)ccc3Cl)nc3ccccc3c2=O)cc1,.,.,.,/,.
Cc1ccc(S(=O)(=O)NC2CCCCC2)cc1C(=O)N1CCC(C(N)=O)CC1,/,/,/,.,/
COc1ccc(C2SCC(=O)N2Cc2ccccc2)cc1 (stereo unspecified),/,/,/,.,.
COc1ccc(S(=O)(=O)N(C)c2ccc(C(=O)NCC3CCCO3)cc2)cc1 (stereo unspecified),.,.,.,.,.
Cc1ccc(NC(=O)CSc2ncccn2)cc1F,.,.,.,.,96
O=C1CCC(c2ccccc2)N1C(=O)c1cccnc1 (stereo unspecified),.,.,.,.,34
N#Cc1cccc(Oc2ccc(S(=O)(=O)N3CCCC3)cn2)c1,/,/,/,.,/
CCOC(=O)c1c(NC(=O)CSc2nnc(C)s2)sc2c1CCN(C)C2,135,79,.,.,27
CN1CCc2c(sc3nc(SCC(=O)NCc4ccco4)n(-c4ccccc4)c(=O)c23)C1,/,/,/,.,25
COC(=O)CSc1nc2sc3c(c2c(=O)n1-c1ccc(OC)cc1)CCN(C)C3,/,/,/,.,.

# Assay outcomes: PubChem BioAssay, several laboratories
